Measured values reported in ChEMBL document CHEMBL3400032 (Bioorg Med Chem, 2015).
Active and inactive are the calls of the source. The rule behind the calls is not given here.

Experiments:
[1] = Drug metabolism in Sprague-Dawley rat liver S9 fraction assessed as compound remaining at 1 uM after 30 mins by HPLC/MS/MS analysis relative to control; type: ADME, subcellular; settings: read-out: Stability
Outline: (§1)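 Test compound at 1 µM final, incubated 30 min at 37 °C in serum, or in S9 mix (50 mM potassium phosphate pH 7.4, 3 mM NADPH, 1 mg protein/mL pooled male SD rat or human liver S9). Preincubated 5 min at 37 °C, compound added in acetonitrile–water (1:1), stopped with ice-cold acetonitrile, centrifuged, filtered, parent and carboxylate hydrolysate quantified by HPLC-MS/MS.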

Rattus norvegicus [2] = assay: Tmax in rat assessed as 2-(3-aminopiperidin-1-yl)-3-(2-chlorobenzyl)-5-methyl-4-oxo-4,5-dihydro-3H-imidazo[4,5-c]quinoline-8-carboxylic acid level at 20 mg/kg, po; type: ADME, organism-based; set-up: dose 20 mg/kg, route oral; settings: in vivo
Plasma = assay: Plasma concentration in rat at 20 mg/kg, po; type: ADME, organism-based; set-up: dose 20 mg/kg, route oral; settings: in vivo
Outline: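 Rats dosed orally with prodrug; plasma levels of prodrug and carboxylate active metabolite measured over time, limit of quantification 1.0 ng/mL.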

Rattus norvegicus [3] = assay: In vivo inhibition of DPP4 in Sprague-Dawley rat at 3 mg/kg, po after 10 hrs; type: functional
Outline: (§2)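 Male SD rats, 11 weeks, fasted 24 h before predose sampling and throughout; single oral gavage 3 mg/kg. Blood taken −0.5, 1, 2, 4, 6, 10, 24 h. Plasma DPP-4 activity: Gly-Pro-MCA substrate, HEPES/NaCl/MgCl2 buffer pH 7.8, stopped with 5% acetic acid after 20 min, AMC fluorescence 360/460 nm against AMC standard curve; duplicates, background-subtracted, mU/mL plasma.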

[4] = Drug metabolism in human serum assessed as compound remaining at 1 uM after 30 mins by HPLC/MS/MS analysis relative to control; type: ADME, cell-free; settings: read-out: Stability; outline: as §1
Rattus norvegicus [5] = assay: In vivo inhibition of DPP4 in Sprague-Dawley rat at 3 mg/kg, po after 1 hr; type: functional; outline: as §2
Serum [6] = assay: Drug metabolism in human serum assessed as 2-(3-aminopiperidin-1-yl)-3-(2-chlorobenzyl)-5-methyl-4-oxo-4,5-dihydro-3H-imidazo[4,5-c]quinoline-8-carboxylic acid formation at 1 uM after 30 mins by HPLC/MS/MS analysis relative to control; type: ADME, cell-free; settings: 0.5 h; outline: as §1
Serum [7] = assay: Drug metabolism in rat serum assessed as 2-(3-aminopiperidin-1-yl)-3-(2-chlorobenzyl)-5-methyl-4-oxo-4,5-dihydro-3H-imidazo[4,5-c]quinoline-8-carboxylic acid formation at 1 uM after 30 mins by HPLC/MS/MS analysis relative to control; type: ADME, cell-free; settings: 0.5 h; outline: as §1
Rattus norvegicus [8] = assay: Reduction of blood glucose level in po dosed Zucker fatty rat model by OGTT analysis; type: functional, organism-based
[9] = Solubility of the compound at pH 7.4; type: physicochemical; settings: buffer
Rattus norvegicus [10] = assay: Oral bioavailability in rat assessed as 2-(3-aminopiperidin-1-yl)-3-(2-chlorobenzyl)-5-methyl-4-oxo-4,5-dihydro-3H-imidazo[4,5-c]quinoline-8-carboxylic acid level at 20 mg/kg; type: ADME, organism-based; settings: in vivo
[11] = Solubility of the compound at pH 5.5; type: physicochemical; settings: buffer
[12] = Permeability of the compound at pH 7.4 by PAMPA; type: ADME; settings: read-out: permeability
[13] = Permeability of the compound at pH 5 by PAMPA; type: ADME; settings: read-out: permeability
[14] = Drug metabolism in rat serum assessed as compound remaining at 1 uM after 30 mins by HPLC/MS/MS analysis relative to control; type: ADME, cell-free; settings: read-out: Stability; outline: as §1
[15] = Drug metabolism in human liver S9 fraction assessed as compound remaining at 1 uM after 30 mins by HPLC/MS/MS analysis relative to control; type: ADME, subcellular; settings: read-out: Stability; outline: as §1
[16] = Solubility of the compound at pH 2.5; type: physicochemical; settings: buffer
Rattus norvegicus [17] = assay: Cmax in rat assessed as 2-(3-aminopiperidin-1-yl)-3-(2-chlorobenzyl)-5-methyl-4-oxo-4,5-dihydro-3H-imidazo[4,5-c]quinoline-8-carboxylic acid level at 20 mg/kg, po; type: ADME, organism-based; set-up: dose 20 mg/kg, route oral; settings: in vivo
Rattus norvegicus [18] = assay: AUC in rat assessed as 2-(3-aminopiperidin-1-yl)-3-(2-chlorobenzyl)-5-methyl-4-oxo-4,5-dihydro-3H-imidazo[4,5-c]quinoline-8-carboxylic acid level at 20 mg/kg, po; type: ADME, organism-based, Plasma; set-up: dose 20 mg/kg, route oral; settings: in vivo
Rattus norvegicus [19] = assay: Reduction of blood glucose level in Zucker fatty rat model at 1 mg/kg, po by OGTT analysis; type: functional, organism-based; set-up: dose 1 mg/kg
[20] = Drug metabolism in human liver S9 fraction assessed as 2-(3-aminopiperidin-1-yl)-3-(2-chlorobenzyl)-5-methyl-4-oxo-4,5-dihydro-3H-imidazo[4,5-c]quinoline-8-carboxylic acid formation at 1 uM after 30 mins by HPLC/MS/MS analysis relative to control; type: ADME, subcellular; settings: s9, 0.5 h; outline: as §1
[21] = Drug metabolism in Sprague-Dawley rat liver S9 fraction assessed as 2-(3-aminopiperidin-1-yl)-3-(2-chlorobenzyl)-5-methyl-4-oxo-4,5-dihydro-3H-imidazo[4,5-c]quinoline-8-carboxylic acid formation at 1 uM after 30 mins by HPLC/MS/MS analysis relative to control; type: ADME, subcellular; settings: s9, 0.5 h; outline: as §1
Rattus norvegicus [22] = assay: AUC in rat assessed as 2-(3-aminopiperidin-1-yl)-3-(2-chloro-5-fluorobenzyl)-5-methyl-4-oxo-4,5-dihydro-3H-imidazo[4,5-c]quinoline-7-carboxylic acid level at 10 mg/kg, po; type: ADME, organism-based, Plasma; set-up: dose 10 mg/kg, route oral; settings: in vivo
Rattus norvegicus [23] = assay: Oral bioavailability in rat assessed as 2-(3-aminopiperidin-1-yl)-3-(2-chloro-5-fluorobenzyl)-5-methyl-4-oxo-4,5-dihydro-3H-imidazo[4,5-c]quinoline-7-carboxylic acid level at 10 mg/kg; type: ADME, organism-based; settings: in vivo

| SMILES | remaining at 0.5 h, 1 µM [1] | remaining at 0.5 h, 1 µM [4] | solubility [9] | solubility [11] | Papp [12] | Papp [13] | remaining at 0.5 h, 1 µM [14] | remaining at 0.5 h, 1 µM [15] | solubility [16] | other results |
| --- | --- | --- | --- | --- | --- | --- | --- | --- | --- | --- |
| Cc1oc(=O)oc1COC(=O)c1ccc2c(c1)c1nc(N3CCC[C@@H](N)C3)n(Cc3ccccc3Cl)c1c(=O)n2C.Cl | < 0.5% | < 0.5% | < 1 µg/mL | 3 µg/mL | 12.1 ×10⁻⁶ cm/s | 10.3 ×10⁻⁶ cm/s | < 0.5% | 7.8% | 210 µg/mL | Tmax (Rattus norvegicus [2]): 2 h; Cp (Plasma): < 1 ng/mL; inhibition in vivo at 3 mg/kg (Rattus norvegicus [3]): 64%; inhibition in vivo at 3 mg/kg (Rattus norvegicus [5]): 87%; Drug metabolism (Serum [6]): metabolite_detected; Drug metabolism (Serum [7]): metabolite_detected; Activity (Rattus norvegicus [8]): Dose-dependent effect; F (Rattus norvegicus [10]): 35%; Cmax (Rattus norvegicus [17]): 94.1 ng/mL; AUC (Rattus norvegicus [18]): 728 ng·h/mL; Activity (Rattus norvegicus [19]): Active; Drug metabolism [20]: metabolite_detected; Drug metabolism [21]: metabolite_detected |
| Cc1oc(=O)oc1COC(=O)c1ccc2c3nc(N4CCC[C@@H](N)C4)n(Cc4cc(F)ccc4Cl)c3c(=O)n(C)c2c1.Cl | 3.6% | < 0.5% | < 1 µg/mL | 1 µg/mL | 15.9 ×10⁻⁶ cm/s | 15.8 ×10⁻⁶ cm/s | < 0.5% | 13% | 47 µg/mL | AUC (Rattus norvegicus [22]): 43.9 ng·h/mL; F (Rattus norvegicus [23]): 4.8% |
